In ChEMBL document CHEMBL1130287, “Potent and selective non-benzodioxole-containing endothelin-A receptor antagonists” (J Med Chem, 1997):
Values belong to the molecule of their own block, whether it stands above or below them.

Legend:
[1] = biological target: T1, Endothelin-1 receptor (Rattus norvegicus, UniProt P26684); assay: Binding affinity towards endothelin A receptor in prolactin secreting rat pituitary cells using [125I]ET1 as radioligand.; assay type: cell-based, Pituitary gland cell
T1 sequence (P26684 whole entry): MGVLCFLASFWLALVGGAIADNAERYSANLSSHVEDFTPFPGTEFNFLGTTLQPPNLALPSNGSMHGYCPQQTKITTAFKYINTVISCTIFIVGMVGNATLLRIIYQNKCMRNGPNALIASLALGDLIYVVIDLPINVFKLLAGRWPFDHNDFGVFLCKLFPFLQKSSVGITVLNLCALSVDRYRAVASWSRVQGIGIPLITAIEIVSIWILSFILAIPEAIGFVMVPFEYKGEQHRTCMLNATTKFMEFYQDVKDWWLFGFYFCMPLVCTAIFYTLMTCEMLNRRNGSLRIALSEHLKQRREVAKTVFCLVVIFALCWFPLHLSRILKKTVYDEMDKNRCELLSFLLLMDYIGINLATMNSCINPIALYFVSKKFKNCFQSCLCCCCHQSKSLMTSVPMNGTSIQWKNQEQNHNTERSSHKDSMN
How it was run: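 Membranes from rat MMQ pituitary cells (predominantly ETA), kept at 4 °C and stored in Tris/NaCl/MgCl2 buffer pH 7.4 with protease inhibitors. Bound ligand separated by vacuum filtration on glass fiber. Nonspecific binding defined with 1 μM ET-1.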

[2] = biological target: T2, Endothelin receptor type B (Sus scrofa, UniProt P35463); assay: Binding affinity towards endothelin B receptor in porcine cerebellar tissue using [125I]-ET-1 as radioligand.
T2 sequence (P35463 whole entry): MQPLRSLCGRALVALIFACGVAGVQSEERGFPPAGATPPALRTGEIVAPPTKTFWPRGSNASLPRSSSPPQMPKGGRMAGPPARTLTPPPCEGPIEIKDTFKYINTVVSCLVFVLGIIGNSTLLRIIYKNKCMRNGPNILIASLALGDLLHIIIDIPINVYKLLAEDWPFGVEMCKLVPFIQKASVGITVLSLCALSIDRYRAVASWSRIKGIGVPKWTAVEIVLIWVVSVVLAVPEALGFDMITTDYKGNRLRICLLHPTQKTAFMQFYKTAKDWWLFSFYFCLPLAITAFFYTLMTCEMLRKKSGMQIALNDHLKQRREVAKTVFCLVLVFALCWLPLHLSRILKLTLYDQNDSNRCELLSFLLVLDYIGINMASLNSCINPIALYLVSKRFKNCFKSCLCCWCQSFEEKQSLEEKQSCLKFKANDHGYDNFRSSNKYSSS
How it was run: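 Membranes from porcine cerebellar tissue (ETB), kept at 4 °C and stored in Tris/NaCl/MgCl2 buffer pH 7.4 with protease inhibitors. Bound and free separated by glass-fiber filtration. Nonspecific binding measured with 1 μM ET-1.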

[3] = Maximum concentration of compound in plasma administered orally to rats; assay type: ADME, organism-based; design: route oral; conditions: rat, po
How it was run: (§1)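 Male Sprague–Dawley rats, n = 4 per group. Vehicle: ethanol:propylene glycol:D5W (20:30:50) with 1 mol equiv NaOH. Dosing: 5 mg/kg iv jugular bolus, or 10 mg/kg oral gavage. Tail-vein plasma sampled 0.1 (iv only) to 12 h and analyzed by HPLC after extraction. Trapezoidal AUC extrapolated to infinity. F from dose-corrected oral versus iv AUC.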

[4] = Area under curve was determined in portal blood of rat when administered intradermally; assay type: ADME, organism-based; design: concentration or dose not given beside the values; conditions: in the assay text read “intraduodenally” for “intradermally”
How it was run: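 Male Sprague–Dawley rats (~225 g), fasted overnight and anesthetized with inactin (100 mg/kg ip). Pylorus ligated; carotid and portal vein catheterized. Intraduodenal dose 10 mg/kg at t = 0. Portal blood drawn at 10, 30 and 60 min; drug measured by HPLC-UV at 226 nm against plasma standards (0.01–50 μg/mL). AUC calculated by trapezoidal rule.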

[5] = Time taken to decrease the plasma concentration to half of the maximum concentration when compound was administered intravenously in rats; assay type: ADME, organism-based; conditions: rat, iv; how it was run: as §1
[6] = Oral bioavailability in rat; assay type: ADME, organism-based; conditions: in vivo; how it was run: as §1
[7] = Area under curve was determined in carotid blood of rat when administered intraduodenally; design: concentration or dose not given beside the values

Structure (SMILES): CCCN(C)C(=O)CN1C[C@H](c2ccc3cc[nH]c3c2)[C@@H](C(=O)O)[C@@H]1c1ccc(OC)cc1
IC50 [1]: 5.1 µM
IC50 [2]: 35 µM

Structure (SMILES): CCCN(C)C(=O)CN1C[C@H](c2ccc3c(c2)CCO3)[C@@H](C(=O)O)[C@@H]1c1ccc(OC)cc1
IC50 [1]: 0.13 µM
IC50 [2]: 19 µM

Structure (SMILES): CCCN(C)C(=O)CN1C[C@H](c2ccc(OC)cc2OC)[C@@H](C(=O)O)[C@@H]1c1ccc(OC)cc1
IC50 [1]: 0.407 µM
IC50 [2]: 72 µM

Structure (SMILES): CCCN(C)C(=O)CN1C[C@H](c2cccc(OC)c2)[C@@H](C(=O)O)[C@@H]1c1ccc(OC)cc1
IC50 [1]: 1.7 µM

Structure (SMILES): CCCN(C)C(=O)CN1C[C@H](c2ccccc2)[C@@H](C(=O)O)[C@@H]1c1ccc(OC)cc1
IC50 [2]: > 100 µM

Structure (SMILES): CCCN(C)C(=O)CN1C[C@H](c2ccc3c(c2)CCC3)[C@@H](C(=O)O)[C@@H]1c1ccc(OC)cc1
IC50 [1]: 0.31 µM
IC50 [2]: 11 µM

Structure (SMILES): CCCN(C)C(=O)CN1C[C@H](c2ccc(OC)cc2)[C@@H](C(=O)O)[C@@H]1c1ccc(OC)cc1
IC50 [1]: 0.176 µM
IC50 [2]: 16 µM

Structure (SMILES): CCCN(C)C(=O)CN1C[C@H](c2ccc(F)c(F)c2)[C@@H](C(=O)O)[C@@H]1c1ccc(OC)cc1
IC50 [1]: 0.31 µM
IC50 [2]: 35 µM

Structure (SMILES): CCCN(C)C(=O)CN1C[C@H](c2ccc3c(c2)OCCO3)[C@@H](C(=O)O)[C@@H]1c1ccc(OC)cc1
IC50 [1]: 0.13 µM
IC50 [2]: 35 µM

Structure (SMILES): CCCN(C)C(=O)CN1C[C@H](c2ccc3ccoc3c2)[C@@H](C(=O)O)[C@@H]1c1ccc(OC)cc1
IC50 [1]: 0.258 µM
IC50 [2]: 13 µM

Structure (SMILES): CCCN(C)C(=O)CN1C[C@H](c2ccc(OC)c(OC)c2)[C@@H](C(=O)O)[C@@H]1c1ccc(OC)cc1
IC50 [1]: 0.73 µM
IC50 [2]: 31 µM

Structure (SMILES): CCCN(C)C(=O)CN1C[C@H](c2ccc3c(c2)OCC3)[C@@H](C(=O)O)[C@@H]1c1ccc(OC)cc1
IC50 [1]: 0.137 µM
IC50 [2]: 6.4 µM

Structure (SMILES): CCCN(C)C(=O)CN1C[C@H](c2ccc3ccccc3c2)[C@@H](C(=O)O)[C@@H]1c1ccc(OC)cc1
IC50 [1]: 2.3 µM
IC50 [2]: 25 µM

The next lines start with the values.

IC50 [1]: 0.0037 µM
IC50 [2]: 48 µM
Structure (SMILES): CCCCN(CCCC)C(=O)CN1C[C@H](c2ccc(OC)cc2OC)[C@@H](C(=O)O)[C@@H]1c1ccc(OC)cc1

IC50 [1]: 0.0015 µM
Structure (SMILES): CCCCN(CCCC)C(=O)CN1C[C@H](c2ccc3c(c2)CCC3)[C@@H](C(=O)O)[C@@H]1c1ccc(OC)cc1

IC50 [1]: 0.014 µM
IC50 [2]: 77 µM
Structure (SMILES): CCCCN(CCCC)C(=O)CN1C[C@H](c2ccc(F)cc2)[C@@H](C(=O)O)[C@@H]1c1ccc(OC)cc1

IC50 [1]: 2.3 µM
IC50 [2]: 32 µM
Structure (SMILES): CCCN(C)C(=O)CN1C[C@H](c2cccc3ccccc23)[C@@H](C(=O)O)[C@@H]1c1ccc(OC)cc1

IC50 [1]: 0.0015 µM
IC50 [2]: 17 µM
Structure (SMILES): CCCCN(CCCC)C(=O)CN1C[C@H](c2ccc(F)c(F)c2)[C@@H](C(=O)O)[C@@H]1c1ccc(OC)cc1

IC50 [1]: 0.93 µM
IC50 [2]: > 100 µM
Structure (SMILES): CCCCN(CCCC)C(=O)CN1C[C@H](c2cccnc2)[C@@H](C(=O)O)[C@@H]1c1ccc(OC)cc1

IC50 [1]: 0.001 µM
IC50 [2]: 0.96 µM
Cmax [3]: 4000 ng/mL
AUC [4]: 12200 ng·h/mL
half-life [5]: 4.7 h
bioavailability [6]: 68%
AUC [7]: 6170 ng·h/mL
Structure (SMILES): CCCCN(CCCC)C(=O)CN1C[C@H](c2ccc3c(c2)OCC3)[C@@H](C(=O)O)[C@@H]1c1ccc(OC)cc1

IC50 [1]: 0.005 µM
IC50 [2]: 16 µM
Structure (SMILES): CCCCN(CCCC)C(=O)CN1C[C@H](c2cccc(F)c2)[C@@H](C(=O)O)[C@@H]1c1ccc(OC)cc1

IC50 [1]: 0.0008 µM
Structure (SMILES): CCCCN(CCCC)C(=O)CN1C[C@H](c2ccc3c(c2)OCCO3)[C@@H](C(=O)O)[C@@H]1c1ccc(OC)cc1

Cmax [3]: 3200 ng/mL
AUC [4]: 10700 ng·h/mL
half-life [5]: 3.5 h
bioavailability [6]: 68%
AUC [7]: 5830 ng·h/mL
Structure (SMILES): CCCCN(CCCC)C(=O)CN1C[C@H](c2ccc3c(c2)OCO3)[C@@H](C(=O)O)[C@@H]1c1ccc(OC)cc1

IC50 [1]: 0.002 µM
IC50 [2]: 11 µM
Structure (SMILES): CCCCN(CCCC)C(=O)CN1C[C@H](c2cccc3occc23)[C@@H](C(=O)O)[C@@H]1c1ccc(OC)cc1

IC50 [1]: 0.0013 µM
IC50 [2]: 4.1 µM
Structure (SMILES): CCCCN(CCCC)C(=O)CN1C[C@H](c2ccc(OC)cc2)[C@@H](C(=O)O)[C@@H]1c1ccc(OC)cc1

IC50 [2]: 34 µM
Structure (SMILES): CCCN(C)C(=O)CN1C[C@H](c2cccc3occc23)[C@@H](C(=O)O)[C@@H]1c1ccc(OC)cc1

IC50 [1]: 0.0007 µM
IC50 [2]: 5 µM
Cmax [3]: 4700 ng/mL
AUC [4]: 9000 ng·h/mL
half-life [5]: 4.7 h
bioavailability [6]: 38%
AUC [7]: 6170 ng·h/mL
Structure (SMILES): CCCCN(CCCC)C(=O)CN1C[C@H](c2ccc3ccoc3c2)[C@@H](C(=O)O)[C@@H]1c1ccc(OC)cc1

IC50 [1]: 0.0006 µM
IC50 [2]: 2.6 µM
Cmax [3]: 1500 ng/mL
AUC [4]: 8830 ng·h/mL
half-life [5]: 1.1 h
bioavailability [6]: 33%
AUC [7]: 3000 ng·h/mL
Structure (SMILES): CCCCN(CCCC)C(=O)CN1C[C@H](c2ccc3c(c2)CCO3)[C@@H](C(=O)O)[C@@H]1c1ccc(OC)cc1

IC50 [1]: 0.0005 µM
IC50 [2]: 5.1 µM
Cmax [3]: 1600 ng/mL
AUC [4]: 4000 ng·h/mL
half-life [5]: 3.2 h
bioavailability [6]: 39%
AUC [7]: 2330 ng·h/mL
Structure (SMILES): CCCCN(CCCC)C(=O)CN1C[C@H](c2ccc3occc3c2)[C@@H](C(=O)O)[C@@H]1c1ccc(OC)cc1
